This note sets out measurements from ChEMBL document CHEMBL5614466, “Discovery of a Series of Macrocycles as Potent Inhibitors of Leishmania Infantum” (J Med Chem, 2024).

For orientation: CC50 means the concentration at which the toxic effect on the cells reaches its halfway point.

Active and inactive are the calls of the source. The calls are words filed in the database; no cut-off is given here. Some results are limits rather than exact numbers.

Series [1] in a line: Cytotoxicity against human MRC5 cells. It counts as toxicity, cell-based.
Series [2] is described as follows: Cytotoxicity against mouse Peritoneal macrophage. It counts as toxicity, cell-based. As to conditions: peritoneal macrophages.
A further series deals with Trypanosoma brucei. Nature of the series: Antitrypanosomal activity against axenic culture of Trypanosoma brucei Squib 427 infected in human MRC-5 SV2 cells assessed as reduction in parasite growth incubated for 72 hrs by resazurin reagent based fluorescence analysis. The format is functional, organism-based. The method in brief:
(§1)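 Trypomastigotes were grown axenically in culture medium. Growth reduction was determined by the previously reported method, with and without added inhibitor.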
Background: Resazurin is reduced to fluorescent resorufin, in cell work by metabolically active cells.

In series [3] the test system is Trypanosoma brucei rhodesiense. Nature of the series: Antitrypanosomal activity against axenic culture of Trypanosoma brucei rhodesiense infected in human MRC-5 SV2 cells assessed as reduction in parasite growth incubated for 72 hrs by resazurin reagent based fluorescence analysis. It counts as functional, organism-based. An outline of the steps: as §1

For the molecule `CC(C)(C)OC(=O)N[C@H]1Cc2ccc(cc2)Oc2ccc(cc2)C(=O)CNC(=O)[C@H](Cc2ccccc2)NC1=O`, the CC50 in series [1] and in series [2] was above 64 µM throughout.
In the case of `CC(C)(C)OC(=O)N[C@H]1Cc2ccc(cc2)Oc2ccc(cc2NC(=O)c2ccccn2)C(=O)CNC(=O)[C@H](Cc2ccccc2)NC1=O`, in series [1], the CC50 was above 64 µM.
For `CC(=O)Nc1cc2ccc1Oc1ccc(cc1)C[C@H](NC(=O)OC(C)(C)C)C(=O)N[C@@H](Cc1ccccc1)C(=O)NCC2=O`, the CC50 in series [1] is above 64 µM.
With `CC(C)(C)C(=O)N[C@H]1Cc2ccc(cc2)Oc2ccc(cc2NC(=O)c2ccccn2)C(=O)CNC(=O)[C@H](Cc2ccccc2)NC1=O`, the result with Trypanosoma brucei was inactive. Also, the result in series [3] was Active.
Take `CC(C)(C)OC(=O)N[C@H]1Cc2ccc(cc2)Oc2ccc(cc2NC(=O)c2ccccn2)C(=O)CNC(=O)[C@@H](Cc2ccccc2)NC1=O`: the result in the series on Trypanosoma brucei was inactive. Besides, in series [3], the outcome was Active.
Consider `CC(C)C[C@@H]1NC(=O)[C@@H](NC(=O)OC(C)(C)C)Cc2ccc(cc2)Oc2ccc(cc2NC(=O)c2ccccn2)C(=O)CNC1=O`, for which, in the series on Trypanosoma brucei, the result was inactive. Further, the outcome in series [3] was Active.
Consider `C[C@@H]1NC(=O)[C@@H](NC(=O)OC(C)(C)C)Cc2ccc(cc2)Oc2ccc(cc2NC(=O)c2ccccn2)C(=O)CNC1=O`, for which, in the series on Trypanosoma brucei, the outcome was inactive. The result in series [3] was Active.
As for `COc1ccc(C[C@H](NC(=O)OC(C)(C)C)C(=O)N[C@@H](Cc2ccccc2)C(=O)NCC(=O)c2cccc(NC(=O)c3ccccn3)c2)cc1`, in the series on Trypanosoma brucei, the result was inactive. The result in series [3] was Active.
For the molecule `CC(=O)N[C@H]1Cc2ccc(cc2)Oc2ccc(cc2NC(=O)c2ccccn2)C(=O)CNC(=O)[C@H](Cc2ccccc2)NC1=O`, the result in the series on Trypanosoma brucei was inactive. Besides, the outcome in series [3] was Active.
Regarding `CC(C)(C)OC(=O)N[C@H]1Cc2ccc(cc2)Oc2ccc(cc2NC(=O)c2ccccn2)C(=O)CNC(=O)[C@H](c2ccccc2)NC1=O`, in the series with Trypanosoma brucei, the outcome was inactive. Also, the outcome in series [3] was Active.
Turning to `CC(C)(C)OC(=O)N[C@H]1CCc2ccc(cc2)Oc2ccc(cc2NC(=O)c2ccccn2)C(=O)CNC(=O)[C@H](Cc2ccccc2)NC1=O`, the result in the series on Trypanosoma brucei was inactive. The outcome in series [3] was Active.
`CC(C)(C)OC(=O)N[C@H]1Cc2ccc(cc2)Oc2ccc(cc2NC(=O)c2ccccn2)CCNC(=O)[C@H](Cc2ccccc2)NC1=O` yielded a CC50 in series [2] above 64 µM. The result with Trypanosoma brucei was inactive. The outcome in series [3] was Active.
